Calls of active or inactive are those of the source.
Assays:
[1] = system: MDA-MB-231; assay: Antimigratory activity against human MDA-MB-231 cells assessed as inhibition of cell migration measured by wound healing assay relative to control; assay type: functional
[2] = system: MDA-MB-231 (Homo sapiens); assay: Antimigratory activity against human MDA-MB-231 cells assessed as inhibition of cell migration measured by wound healing assay
[3] = system: BT-20; assay: Cytotoxicity against human BT-20 cells assessed as reduction in cell viability measured after 96 hrs by SRB assay; assay type: functional, cell-based; conditions: BT-20, 96 h
Procedure, shortened: (§1)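 Compounds were prepared as 20 mM DMSO stocks and applied 24 h after seeding in 96-well plates at 1-100 (so in the source) for 96 h under standard conditions. Cells were fixed with 10% trichloroacetic acid, stained with 0.4% SRB, washed with 1% acetic acid and dissolved in 20 mM Tris base. Absorbance was read at 540 nm. IC50 is the half-maximal inhibitory concentration, with a cut-off of 50. Mean ± SD of at least three independent experiments.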

[4] = system: MCF7; assay: Cytotoxicity against human MCF7 cells assessed as reduction in cell viability measured after 96 hrs by SRB assay; assay type: functional, cell-based; conditions: MCF7, 96 h; procedure, shortened: as §1
[5] = system: MDA-MB-231; assay: Cytotoxicity against human MDA-MB-231 cells assessed as reduction in cell viability measured after 96 hrs by SRB assay; assay type: functional, cell-based; conditions: MDA-MB-231, 96 h; procedure, shortened: as §1
[6] = system: Hs-578T; assay: Cytotoxicity against human Hs-578T cells assessed as reduction in cell viability measured after 96 hrs by SRB assay; assay type: functional, cell-based; procedure, shortened: as §1
[7] = system: MDA-MB-231; assay: Anticlonogenic activity against human MDA-MB-231 cells assessed as clonogenic survival rate at 40 uM measured after 24 hrs by giemsa staining based survival assay relative to control; assay type: functional; conditions: read-out: INH
Procedure, shortened: (§2)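 Cells seeded in 6-well plates and treated 24 h after seeding for 24 h. They were then trypsinized, counted and reseeded at 300 or 600 cells per 75 cm² flask. Colonies grew for about 12-14 days before paraformaldehyde fixation and 10% Giemsa staining. Only colonies of more than about 50 cells were scored for surviving fraction relative to control. Mean +SD of three independent experiments.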

[8] = system: Hs-578T; assay: Anticlonogenic activity against human Hs-578T cells assessed as clonogenic survival rate at 40 uM measured after 24 hrs by giemsa staining based survival assay relative to control; assay type: functional; procedure, shortened: as §2
[9] = system: Hs-578T; assay: Induction of apoptosis in human Hs-578T cells assessed as nuclei shrinkage at 40 uM measured after 72 hrs by DAPI staining based fluorescence microscopy relative to control; assay type: functional
Procedure, shortened: (§3)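 After 72 h treatment under standard conditions, cells were trypsinized and pelleted together with the culture supernatant. They were resuspended in PBS, fixed in 70% ethanol, cytospun onto slides and stained with DAPI for 5 min. Apoptotic cells were scored by nuclear shrinkage. Mean +SD of three independent experiments.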

[10] = system: MDA-MB-231; assay: Induction of apoptosis in human MDA-MB-231 cells assessed as nuclei shrinkage at 40 uM measured after 72 hrs by DAPI staining based fluorescence microscopy relative to control; assay type: functional; procedure, shortened: as §3
[11] = system: MDA-MB-231; assay: Anticlonogenic activity against human MDA-MB-231 cells assessed as clonogenic survival rate at 10 uM measured after 24 hrs by giemsa staining based survival assay relative to control; assay type: functional; procedure, shortened: as §2
[12] = system: Hs-578T; assay: Anticlonogenic activity against human Hs-578T cells assessed as clonogenic survival rate at 10 uM measured after 24 hrs by giemsa staining based survival assay relative to control; assay type: functional; procedure, shortened: as §2
[13] = system: Hs-578T; assay: Induction of apoptosis in human Hs-578T cells assessed as nuclei shrinkage at 10 uM measured after 72 hrs by DAPI staining based fluorescence microscopy relative to control; assay type: functional; procedure, shortened: as §3
[14] = system: MDA-MB-231; assay: Induction of apoptosis in human MDA-MB-231 cells assessed as nuclei shrinkage at 10 uM measured after 72 hrs by DAPI staining based fluorescence microscopy relative to control; assay type: functional; procedure, shortened: as §3
[15] = system: Hs-578T; assay: Induction of apoptosis in human Hs-578T cells assessed as necrotic cells at 10 uM measured after 24 hrs by Annexin V/propidium iodide staining based flow cytometry relative to control; assay type: functional
Procedure, shortened: (§4)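 Cells were seeded in 6-well plates, grown 24 h and then treated for 24 h. They were resuspended in binding buffer (10 mM HEPES/NaOH, 140 mM NaCl, 5 mM CaCl₂, pH 7.4) and stained for 15 min with propidium iodide and/or Annexin V. Flow cytometry classified vital (Q3), necrotic (Q1), late apoptotic (Q2) and apoptotic (Q4) populations.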

[16] = system: Hs-578T; assay: Induction of apoptosis in human Hs-578T cells assessed as early apoptotic cells at 10 uM measured after 24 hrs by Annexin V/propidium iodide staining based flow cytometry relative to control; assay type: functional; procedure, shortened: as §4
[17] = system: Hs-578T; assay: Induction of apoptosis in human Hs-578T cells assessed as late apoptotic cells at 10 uM measured after 24 hrs by Annexin V/propidium iodide staining based flow cytometry relative to control; assay type: functional; procedure, shortened: as §4
[18] = system: MDA-MB-231; assay: Induction of apoptosis in human MDA-MB-231 cells assessed as necrotic cells at 10 uM measured after 24 hrs by Annexin V/propidium iodide staining based flow cytometry relative to control; assay type: functional; procedure, shortened: as §4
[19] = system: MDA-MB-231; assay: Induction of apoptosis in human MDA-MB-231 cells assessed as early apoptotic cells at 10 uM measured after 24 hrs by Annexin V/propidium iodide staining based flow cytometry relative to control; assay type: functional; procedure, shortened: as §4
[20] = system: MDA-MB-231; assay: Induction of apoptosis in human MDA-MB-231 cells assessed as late apoptotic cells at 10 uM measured after 24 hrs by Annexin V/propidium iodide staining based flow cytometry relative to control; assay type: functional; procedure, shortened: as §4
[21] = system: MDA-MB-231; assay: Induction of apoptosis in human MDA-MB-231 cells assessed as increase in ROS production at 20 uM measured after 24 hrs by CM-H2DCFDA staining based flow cytometry analysis relative to control; assay type: functional; conditions: dose 5 µM, in the assay text read “at 5 uM” for “at 20 uM”
Procedure, shortened: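 Cells were plated in 6-well plates for 24 h, then treated for 24 h. They were loaded with 0.5 CM-H2DCFDA in PBS with CaCl₂/MgCl₂ for 30 min at 37 °C, washed, exposed to trypsin-EDTA (0.5%) for 3 min at 37 °C and detached with PBS. Fluorescence from dye conversion to chloromethyl-dichlorofluorescein was measured by flow cytometry. Values are fold change versus DMSO-treated cells.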

[22] = system: MDA-MB-231; assay: Radiosensitization activity in human MDA-MB-231 cells assessed as ratio of DMSO treated surviving fraction to compound treated surviving fraction at 5 uM pre-incubated for 24 hrs prior to irradiation and measured by giemsa staining based assay; assay type: functional
Procedure, shortened: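 Cells were incubated for 24 h with 5 (so in the source) compound, then irradiated with 6, 10 or 14 Gy. Colonies of more than about 50 cells were counted after about 12-14 days with Giemsa staining and normalized to unirradiated controls. DMF is the surviving fraction of DMSO control cells divided by that of treated cells, reported at 10% survival.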

[23] = system: Hs-578T; assay: Induction of apoptosis in human Hs-578T cells assessed as nuclei shrinkage at 20 uM measured after 72 hrs by DAPI staining based fluorescence microscopy relative to control; assay type: functional; procedure, shortened: as §3

SMILES	IC50 [3]	IC50 [4]	IC50 [5]	IC50 [6]	clonogenic survival relative to control at 40 µM [7]	inhibition at 40 µM [8]	Activity [9]	further results
C=C(C)[C@@H]1CC[C@]2(C(=O)O)CC[C@]3(C)[C@H](CC[C@@H]4[C@@]5(C)CC[C@H](O)C(C)(C)[C@@H]5CC[C@]43C)[C@@H]12	–	–	–	–	–	–	–	inhibition [1]: Active; inhibition [2]: Active
CC1(C)CC[C@]2(C(=O)NCc3ccccc3)CC[C@]3(C)C(=CC[C@@H]4[C@@]5(C)CC[C@H](OS(N)(=O)=O)C(C)(C)[C@@H]5CC[C@]43C)[C@@H]2C1	16.2 µM	> 50 µM	> 50 µM	15.8 µM	80.6%	73.1%	3.5%	–
CC1(C)CC[C@]2(C(=O)O)CC[C@]3(C)C(=CC[C@@H]4[C@@]5(C)CC[C@H](O)C(C)(C)[C@@H]5CC[C@]43C)[C@@H]2C1	–	–	–	–	–	–	–	inhibition [1]: inactive
C=C(C)[C@@H]1CC[C@]2(C(=O)NCc3ccccc3)CC[C@]3(C)[C@H](CC[C@@H]4[C@@]5(C)CC[C@H](OS(N)(=O)=O)C(C)(C)[C@@H]5CC[C@]43C)[C@@H]12	16.2 µM	7.5 µM	15.2 µM	18.8 µM	80.6%	73.1%	3.5%	Activity [10]: 2.1%
CC1(C)CC[C@]2(C(=O)NCc3ccccc3)CC[C@]3(C)C(=CC[C@@H]4[C@@]5(C)C[C@@H](OS(N)(=O)=O)[C@H](OS(N)(=O)=O)C(C)(C)[C@@H]5CC[C@]43C)[C@@H]2C1	5.8 µM	4.9 µM	3.7 µM	3.8 µM	–	–	–	inhibition at 10 µM [11]: 42.1%; inhibition at 10 µM [12]: 16.5%; Activity [13]: 22.1%; Activity [14]: 8.9%; Activity [15]: 2.6%; Activity [16]: 8.7%; Activity [17]: 44.4%; Activity [18]: 1.6%; Activity [19]: 7.4%; Activity [20]: 18.4%; fold change (FC) [21]: 5.7; Ratio [22]: 1.14
CC(=O)[C@@H]1CC[C@]2(C(=O)NCc3ccccc3)CC[C@]3(C)[C@H](CC[C@@H]4[C@@]5(C)CC[C@H](OS(N)(=O)=O)C(C)(C)[C@@H]5CC[C@]43C)[C@@H]12	32 µM	9.3 µM	> 50 µM	16.9 µM	80.6%	73.1%	3.5%	Activity [10]: 2.1%
C[C@H]1[C@H](C)CC[C@]2(C(=O)NCc3ccccc3)CC[C@]3(C)C(=CC[C@@H]4[C@@]5(C)CC[C@H](OS(N)(=O)=O)C(C)(C)[C@@H]5CC[C@]43C)[C@H]12	16.2 µM	–	–	–	80.6%	73.1%	–	Activity [23]: 3.5%

Source: ChEMBL document CHEMBL4828729, “MSBA-S - A pentacyclic sulfamate as a new option for radiotherapy of human breast cancer cells” (Eur J Med Chem, 2021)
